Data on 13 compounds can be found in ChEMBL document CHEMBL5107959, “Structure-activity relationships of valine, tert-leucine, and phenylalanine amino acid-derived synthetic cannabinoid receptor agonists related to ADB-BUTINACA, APP-BUTINACA, and ADB-P7AICA” (RSC Med Chem, 2022).

Data set [1] addresses T1, Cannabinoid receptor 1 (Homo sapiens, UniProt P21554). The data set is described as follows: Agonist activity at human CB1 receptor expressed in mouse AtT20 cells assessed as maximal agonist effect by measuring fluorescence at 10 uM incubated for 60 mins by FLIPR membrane potential assay relative to CP55940. The format is functional, cell-based. An outline of the steps:
(§1)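 AtT20 FlpIn cells stably expressing human CB1 or CB2, plated overnight in L-15 with 1% FBS. Loaded 60 min at 37 °C with FLIPR blue membrane potential dye, pH 7.4 buffer. Fluorescence (ex 530/em 565 nm) read every 2 s; 2 min baseline, then drug added. Change in fluorescence versus baseline minus vehicle (DMSO 0.1%/BSA 0.01% final), normalised to 1 μM CP55,940. Response taken at 10 μM where <50% change.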

Data set [2] deals with T1, Cannabinoid receptor 1. Description: Displacement of [3H]-CP55940 from human CB1 receptor expressed in human HEK293-EBNA cells incubated for 60 mins by radioligand competitive binding assay based liquid scintillation counter. The format is cell-based. On the technique in general: Displacement assays read how much labelled ligand stays bound in the presence of the test substance.

The target in data set [3] is T1, Cannabinoid receptor 1. Description: Agonist activity at CB1 receptor (unknown origin) expressed in human HEK293T cells co-expressing beta-arrestin2 assessed as beta-arrestin2 recruitment using furimazine as substrate by Nano-Glo live cell reagent assay. The format is functional, cell-based. The procedure, abridged: (§2)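 βarr2 recruitment by NanoBiT split-luciferase complementation in HEK293T stably expressing CB1-βarr2 or CB2-βarr2. Nano-Glo Live Cell reagent (furimazine) equilibrated 10 min before compound, then luminescence monitored continuously 2 h. Stocks in methanol, diluted in MeOH/Opti-MEM. EC50 from four-parameter logistic fit. Duplicates in ≥3 independent experiments.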
For orientation: Recruitment of arrestin is a read-out of receptor activation apart from second messengers.

Data set [4] concerns the target T1, Cannabinoid receptor 1. Description: Agonist activity at human CB1 receptor expressed in mouse AtT20 cells incubated for 60 mins by FLIPR membrane potential assay. The format is functional, cell-based.
The target in data set [5] is T2, Cannabinoid receptor 2 (Homo sapiens, UniProt P34972). The data set is described as follows: Displacement of [3H]-CP55940 from N-terminal 3HA-tagged human CB2 receptor expressed in human HEK293-EBNA cells incubated for 60 mins by radioligand competitive binding assay based liquid scintillation counter. The format is cell-based.
Data set [6] concerns the target T2, Cannabinoid receptor 2. The data set is described as follows: Agonist activity at human CB2 receptor expressed in mouse AtT20 cells incubated for 60 mins by FLIPR membrane potential assay. The format is functional, cell-based.
The target of data set [7] is T1, Cannabinoid receptor 1. The data set is described as follows: Agonist activity at CB1 receptor (unknown origin) expressed in human HEK293T cells co-expressing beta-arrestin2 assessed as beta-arrestin2 recruitment by measuring maximal luminescence using furimazine as substrate at 100 uM by Nano-Glo live cell reagent assay relative to CP55940. The format is functional, cell-based. An outline of the steps: (§3)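 βarr2 recruitment by NanoBiT split-luciferase complementation in HEK293T stably expressing CB1-βarr2 or CB2-βarr2. Cells seeded on poly-D-lysine overnight, washed into Opti-MEM. Nano-Glo Live Cell reagent (furimazine) equilibrated 10 min, then compound added and luminescence followed 2 h. […] Value read at highest tested concentration, 100 μM. Duplicates, ≥3 independent experiments.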

Data set [8] addresses T2, Cannabinoid receptor 2. Description: Agonist activity at human CB2 receptor expressed in mouse AtT20 cells assessed as maximal agonist effect by measuring fluorescence at 10 uM incubated for 60 mins by FLIPR membrane potential assay relative to CP55940. The format is functional, cell-based. Particulars: filed as agonist. An outline of the steps: as §1
Data set [9] deals with T2, Cannabinoid receptor 2. Description: Agonist activity at CB2 receptor (unknown origin) expressed in human HEK293T cells co-expressing beta-arrestin2 assessed as beta-arrestin2 recruitment using furimazine as substrate by Nano-Glo live cell reagent assay. The format is functional, cell-based. An outline of the steps: as §2
Data set [10] has as its target T2, Cannabinoid receptor 2. The data set is described as follows: Agonist activity at CB2 receptor (unknown origin) expressed in human HEK293T cells co-expressing beta-arrestin2 assessed as beta-arrestin2 recruitment by measuring maximal luminescence using furimazine as substrate at 100 uM by Nano-Glo live cell reagent assay relative to CP55940. Particulars: filed as agonist. The format is functional, cell-based. The procedure, abridged: as §3

Data set [11] can be described thus: Toxicity in C57BL/6J mouse assessed as reduction in body temperature at 0.1 mg/kg,ip measured after 2.5 hrs by radio-biotelemetry analysis. Conditions: in vivo. The format is organism-based. The procedure, abridged:
(§4)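 Male C57BL/6J mice (four per cohort) fitted with intraperitoneal biotelemetry transmitters, 10 days' recovery. Compound in EtOH/polysorbate 80/saline (5:5:90) given i.p. at 10 μL/g after baseline vehicle injection; escalating doses 0.03 to 10 mg/kg, one every three days.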

In data set [12] the target is T1, Cannabinoid receptor 1. The data set is described as follows: Agonist activity at human CB1 receptor expressed in mouse AtT20 cells at 10 uM incubated for 60 mins by FLIPR membrane potential assay. The data set is classed as functional, cell-based. The procedure, abridged: as §1
Data set [13] can be described thus: Toxicity in C57BL/6J mouse assessed as reduction in body temperature upto 10 mg/kg,ip measured after 2.5 hrs by radio-biotelemetry analysis. The format is organism-based. Particulars: in vivo. An outline of the steps:
as §4

The nature of data set [14]: Toxicity in C57BL/6J mouse assessed as reduction in body temperature at 10 mg/kg,ip measured after 2.5 hrs by radio-biotelemetry analysis. The data set is classed as organism-based. Particulars: in vivo. The procedure, abridged: as §4

T1 sequence (P21554 whole entry): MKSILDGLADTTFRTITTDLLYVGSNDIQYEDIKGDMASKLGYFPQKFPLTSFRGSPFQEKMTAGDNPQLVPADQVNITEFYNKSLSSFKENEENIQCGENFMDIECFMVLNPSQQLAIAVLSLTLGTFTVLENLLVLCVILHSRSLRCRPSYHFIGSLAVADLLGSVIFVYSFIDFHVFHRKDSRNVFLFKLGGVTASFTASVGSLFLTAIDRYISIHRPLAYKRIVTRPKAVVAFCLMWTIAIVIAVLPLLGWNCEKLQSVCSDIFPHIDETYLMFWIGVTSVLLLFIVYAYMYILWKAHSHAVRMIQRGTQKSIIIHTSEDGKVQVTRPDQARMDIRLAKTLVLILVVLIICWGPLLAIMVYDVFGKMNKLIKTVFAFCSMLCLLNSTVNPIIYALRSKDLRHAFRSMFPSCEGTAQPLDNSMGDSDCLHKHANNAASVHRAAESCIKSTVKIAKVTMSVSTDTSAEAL
T2 sequence (P34972 whole entry): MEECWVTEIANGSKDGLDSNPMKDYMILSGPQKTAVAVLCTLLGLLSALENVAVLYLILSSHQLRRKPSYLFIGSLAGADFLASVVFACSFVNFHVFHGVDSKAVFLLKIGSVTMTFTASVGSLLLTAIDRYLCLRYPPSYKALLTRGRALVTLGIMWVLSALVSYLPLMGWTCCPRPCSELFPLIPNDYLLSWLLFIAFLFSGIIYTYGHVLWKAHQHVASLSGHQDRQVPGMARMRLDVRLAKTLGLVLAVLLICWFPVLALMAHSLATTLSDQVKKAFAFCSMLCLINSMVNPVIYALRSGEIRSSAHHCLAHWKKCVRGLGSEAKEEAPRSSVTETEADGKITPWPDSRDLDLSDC

As usually defined, the Emax is the maximal effect, on the per cent scale that the assay sets. By Ki is commonly meant a measure of affinity in units of concentration, obtained from inhibition or displacement. A lower Ki goes with a stronger hold on the target. Regarding `CCCCn1cc(C(=O)N[C@H](C(N)=O)C(C)C)c2ccccc21`, the Emax came to 107% in data set [1] (filed as agonist), 390% in data set [7] (filed as agonist), 106% in data set [8] and 94% in [10]. In addition, the Ki is 12.2 nM in data set [2] and 77.6 nM in data set [5]. For the same compound, the EC50 in [3] (read-out: EC50) came out at 3300 nM; in data set [4] it was 53 nM; in data set [6] it was 28 nM; in [9] it was 283 nM.
For `CCCCn1nc(C(=O)N[C@H](C(N)=O)C(C)(C)C)c2ccccc21`, the Emax worked out at 113% in [1] (filed as agonist), 728% in data set [7] (filed as agonist), 101% in data set [8] and 83% in data set [10]. Moreover, in data set [11], the Activity result is on record as “Toxic”. The Ki stood at 0.299 nM in data set [2] and 0.912 nM in data set [5]. The EC50 in data set [3] (read-out: EC50) amounted to 19 nM; in data set [4], 0.67 nM; in [6], 4.1 nM; in [9], 1.79 nM.
Turning to `CCCCn1cc(C(=O)N[C@H](C(N)=O)C(C)(C)C)c2ccccc21`, the Emax in data set [1] (filed as agonist) was determined as 115%; in [7] (filed as agonist), 756%; in data set [8] it was 103%; in data set [10], 92%. Also, the Ki in [2] was 1.34 nM; in data set [5], 1.32 nM. The EC50 was 139 nM in data set [3] (read-out: EC50), 6 nM in [4], 6 nM in data set [6] and 4.44 nM in data set [9].
On to `CCCCCn1cc(C(=O)N[C@@H](Cc2ccccc2)C(N)=O)c2cccnc21`, for which the Emax in data set [1] was 30%; in [7], 6%; in data set [8], 78%; in data set [10] it was 52%. The figures for the inhibition constant Ki in data set [2] and in data set [5] were 437 nM and 794 nM, respectively. Further, the results for the EC50 in [3] (read-out: EC50), in [6] and in data set [9] were more than 100000 nM, 381 nM and 766 nM, respectively. The Activity in data set [12] was less than 50%.
`CCCCn1cc(C(=O)N[C@@H](Cc2ccccc2)C(N)=O)c2cccnc21`: the Emax in data set [1] was 19%; in [7], less than 5%; in data set [8], 79%; in data set [10], 53%. The Ki is 538 nM in data set [2] and 2190 nM in data set [5]. Also, the EC50 in [3] (read-out: EC50) was more than 1050 nM; in [3] (read-out: pEC50 (converted)), 1050 nM; in data set [6], 319 nM; in [9] it was 3630 nM. In data set [12], the Activity is less than 50%.
For the compound `CCCCn1nc(C(=O)N[C@H](C(N)=O)C(C)C)c2ccccc21`, the Emax in data set [1] (filed as agonist) was found to be 114%; in [7] (filed as agonist), 622%; in data set [8], 103%; in data set [10], 91%. The figures for the Ki in [2] and in data set [5] were 1.18 nM and 6.46 nM, respectively. Moreover, the EC50 is 187 nM in data set [3] (read-out: EC50), 7.4 nM in data set [4], 4.2 nM in [6] and 13.7 nM in [9].
`CCCCCn1cc(C(=O)N[C@H](C(N)=O)C(C)C)c2cccnc21`: the Emax in [1] (filed as agonist) stood at 112%; in data set [7] (filed as agonist), 278%; in data set [8], 93%; in data set [10], 70%. In addition, the Ki in [2] came out at 49.5 nM; in data set [5], 251 nM. For the same compound, the EC50 in data set [3] (read-out: EC50) is 4150 nM; in data set [4], 101 nM; in data set [6] it was 47 nM; in data set [9], 694 nM.
In the case of `CCCCn1cc(C(=O)N[C@H](C(N)=O)C(C)(C)C)c2cccnc21`, the Emax was found to be 117% in data set [1] (filed as agonist), 406% in data set [7] (filed as agonist), 103% in data set [8] and 85% in data set [10]. In addition, the Ki in data set [2] stood at 15.5 nM; in data set [5], 40.7 nM. Moreover, the EC50 in data set [3] (read-out: EC50) was determined as 2890 nM; in data set [4], 88 nM; in [6] it was 21 nM; in [9], 120 nM.
Take `CCCCCn1cc(C(=O)c2cccc3ccccc23)c2ccccc21`: the Emax in data set [1] (filed as agonist) amounted to 116%; in [7] (filed as agonist), 310%; in [8], 87%; in data set [10], 58%. In addition, the figures for the Ki in [2] and in data set [5] were 2.56 nM and 9.55 nM, respectively. The EC50 in data set [3] (read-out: EC50) was 35.5 nM; in [4] it was 18 nM; in [6] it was 22 nM; in [9], 7.3 nM.
With `CCCCn1cc(C(=O)N[C@@H](Cc2ccccc2)C(N)=O)c2ccccc21`, the Emax is 93% in data set [1] (filed as agonist), 50% in data set [7] (filed as agonist), 92% in [8] and 76% in data set [10]. Besides, the results for the Ki in data set [2] and in data set [5] were 307 nM and 148 nM, respectively. The EC50 in [3] (read-out: EC50) is 15500 nM; in [4], 5100 nM; in [6], 40 nM; in data set [9], 209 nM.
Take `CCCCn1nc(C(=O)N[C@@H](Cc2ccccc2)C(N)=O)c2ccccc21`: the Emax in [1] (filed as agonist) was determined as 95%; in data set [7] (filed as agonist) it was 216%; in [8] it was 99%; in data set [10] it was 71%. For the same compound, the results for the Ki in data set [2] and in [5] were 25.1 nM and 39.8 nM, respectively. Besides, the EC50 in [3] (read-out: EC50) is 1170 nM; in data set [4], 161 nM; in data set [6], 6.8 nM; in data set [9], 17 nM. Moreover, in data set [13], the Activity result is listed as “Toxic”.
Regarding `CCCCn1cc(C(=O)N[C@H](C(N)=O)C(C)C)c2cccnc21`, the Emax in [1] (filed as agonist) is 104%; in [7] (filed as agonist), 44%; in data set [8], 100%; in data set [10] it was 88%. The Ki was 501 nM in data set [2] and 891 nM in data set [5]. In addition, the EC50 in [3] (read-out: EC50) was more than 60800 nM; in data set [4], 1490 nM; in [6] it was 202 nM; in [9], 4620 nM.
With `CCCCCn1cc(C(=O)N[C@H](C(N)=O)C(C)(C)C)c2cccnc21`, the Activity result in data set [14] is recorded as “Non-Toxic”. Further, the Ki in data set [2] came out at 3.94 nM; in data set [5], 20.4 nM. The EC50 in data set [3] (read-out: EC50) is 147 nM; in data set [4], 5.8 nM; in data set [6], 7.1 nM; in data set [9] it was 22.2 nM. Further, the values for the maximum response (Emax) in [7] (filed as agonist), in [8] and in data set [10] were 544%, 108% and 102%, respectively.
